{"source": "PubChem BioAssay AID449763", "about": "(Sanford-Burnham Center for Chemical Genomics, 2010)", "note": "About 1,100 (0.33%) of roughly 330,000 compounds were called active.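 The calls were made as follows: active = at 10 µM dose, activation of 40% or more, normalized to positive control; inactive = the rest.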 The full list was thinned out, with actives kept by preference."}
{"assay": "activators of apoptotic CHOP UPR arm, primary screen, cell-based, CHO-CHOP luciferase reporter, luminescence, uHTS (AID 449763);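 also: 100% = tunicamycin at 10 µg/mL and 0% = DMSO alone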", "details": "at 10 µM, stronger effect = higher value, percent of tunicamycin response over DMSO baseline", "outline": "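Evaluation: % reporter activation, DMSO baseline versus tunicamycin full activation; System: CHO-CHOP luciferase reporter cell line; Input: 500 cells/well; Incubation: 6 h compound treatment, 37 °C; Measured by: Steady-Glo luciferase luminescence; Dosing: one dose, 10 µM in 0.5% DMSO; Buffer or medium: F12 medium, 10% FBS; Benchmarks: positive tunicamycin 10 µg/mL, negative DMSO alone.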"}
{"compound": "Clc1ccc(CN2CCCCCC2)cc1Cl", "activation": "0.707% (inactive)"}
{"compound": "CC(=O)/C(=N\\Nc1ccc(Cl)cc1Cl)Sc1cccc2cccnc12", "activation": "184% (active)"}
{"compound": "O=C1C=C(c2cccc(Cl)c2)C[C@@H](c2ccc(F)cc2)C1", "activation": "-0.428% (inactive)"}
{"compound": "Cc1cc(C)n(-c2ccc(NC(=O)C3CCCCN3C(=O)c3cccs3)cc2)n1", "note": "(centres undefined)", "activation": "-0.0869% (inactive)"}
{"compound": "CC(=O)Nc1ccc(S(=O)(=O)Nc2ccc(N3CCCCC3)cc2)cc1", "activation": "4.38% (inactive)"}
{"compound": "c1ccc(-c2ccc(OCCN3CCOCC3)cc2)cc1", "activation": "5.5% (inactive)"}
{"compound": "Cc1ccc(CNC(=O)COC(=O)C2CCC2)cc1", "activation": "0.475% (inactive)"}
{"compound": "Oc1c(CN2CCN(c3ccc(F)cc3)CC2)cc(Cl)c2cccnc12", "activation": "415% (active)"}
{"compound": "O=C(Cc1ccccc1)NC(=S)Nc1ccc(N2CCCCC2)cc1", "activation": "0.603% (inactive)"}
{"compound": "CCOC(=O)CCNC(=O)N1CCCC(C(=O)c2ccccc2SC)C1", "note": "(centres undefined)", "activation": "1.02% (inactive)"}
{"compound": "O=[N+]([O-])c1ccc(C=Nc2ccc(Cl)cc2Cl)s1", "activation": "112% (active)"}
{"compound": "CCOc1cc(N2CCOCC2)c(OCC)cc1NC(=O)C1=NN(c2cccc(C)c2)C(=O)CC1", "activation": "1.02% (inactive)"}
{"compound": "CC(=O)Nc1ccc(Nc2nc3c(S(=O)(=O)c4ccc(C)c(C)c4)nnn3c3ccccc23)cc1", "activation": "0.65% (inactive)"}
{"compound": "Nc1nc(O)c(CC(=O)O)s1", "activation": "-0.635% (inactive)"}
{"compound": "CCn1c(/C=C/c2ccc([N+](=O)[O-])o2)nc2ccccc2c1=O", "activation": "71.3% (active)"}
{"compound": "COCCN(Cc1cc2cc3c(cc2nc1Cl)OCO3)C(=O)c1cccc(C)c1", "activation": "2.77% (inactive)"}
{"compound": "N#Cc1cccc(NC(=O)COC(=O)c2ccccc2C(=O)c2ccc(Cl)c([N+](=O)[O-])c2)c1", "activation": "105% (active)"}
{"compound": "COc1ccc(C(=O)N2CCC(C(=O)Nc3ccc(C)cc3)CC2)cc1", "activation": "-0.572% (inactive)"}
{"compound": "O=C(Nc1ccc(-n2ccnc2P(=O)(O)c2ccccc2)cc1)c1ccccc1Br", "activation": "-1.3% (inactive)"}
{"compound": "Cc1ccc(CS(=O)(=O)c2ncc(Cl)c(C(=O)Nc3nnc(C)s3)n2)cc1", "activation": "26.4% (inactive)"}
{"compound": "CCc1ccccc1NC(=O)[C@@H]1CCC(=O)N1C1OC(=O)c2c1ccc(OC)c2OC", "note": "(some centres undefined)", "activation": "-1.13% (inactive)"}
{"compound": "Cc1c(NC(=O)CSc2nnc(-c3cccnc3)n2N)c(=O)n(-c2ccccc2)n1C", "activation": "0.658% (inactive)"}
{"compound": "COCCNc1nc(-n2nc(C)cc2C)nc2sc3c(c12)CCCC3", "activation": "45.9% (active)"}
{"compound": "COc1ccc(C2=NN(C(=O)c3ccccc3C(=O)O)C(c3ccccc3O)C2)cc1", "note": "(centres undefined)", "activation": "4.22% (inactive)"}
{"compound": "CCOC(=O)c1ccc(NC(=O)c2nc[nH]c2C(=O)N[C@@H](CCCCNC(=O)OC(C)(C)C)C(=O)OC(C)(C)C)cc1", "activation": "2.33% (inactive)"}
{"compound": "O=C1C=CC(=O)N1c1ccc(N2CCCCC2)cc1", "activation": "44.6% (active)"}
{"compound": "O=C(NCCCO)/C(=C\\C=C\\c1ccccc1)NC(=O)c1ccccc1Cl", "activation": "0.299% (inactive)"}
{"compound": "CC(CCn1cccn1)NC(=O)CCc1nnc(CCc2ccccc2)o1", "note": "(centres undefined)", "activation": "-1.47% (inactive)"}
{"compound": "CCN(C(=O)COC(=O)/C=C/c1nc2ccccc2s1)C1CCS(=O)(=O)C1", "note": "(centres undefined)", "activation": "0.0282% (inactive)"}
{"compound": "C[C@H](CO)N1C[C@H](C)[C@@H](CN(C)C(=O)NC2CCCCC2)Oc2ccc(NC(=O)c3ccncc3)cc2C1=O", "activation": "2.08% (inactive)"}
{"compound": "COc1ccc(C(=O)NCC(=O)N/N=C/c2ccc([N+](=O)[O-])o2)cc1OC", "activation": "113% (active)"}
{"compound": "O=S(=O)(NCCc1ccc(F)cc1)c1cccc2cccnc12", "activation": "0.907% (inactive)"}
{"compound": "Cc1ccc(C(=O)Cc2nnc(C)s2)cc1", "activation": "1.29% (inactive)"}
{"compound": "Cc1cccc(-n2ncc(Cl)c(Cl)c2=O)c1", "activation": "49.1% (active)"}
{"compound": "CC(C)(C)n1nc(Cc2cccc3ccccc23)c(C#N)c1N", "activation": "0.111% (inactive)"}
{"compound": "CCCC(c1nnnn1C(C)(C)C)N1CCN(Cc2ccccc2)CC1", "note": "(centres undefined)", "activation": "-1.39% (inactive)"}
{"compound": "C1=C(N2CCOCC2)/C(=C/c2nc3ccccc3[nH]2)CC1", "activation": "-3.2% (inactive)"}
{"compound": "CCOCCCn1c(NN)nc2ccccc2c1=O", "activation": "1.17% (inactive)"}
{"compound": "CCN(Cc1ccccc1)C(=O)CCS(=O)(=O)c1ccc2c(c1)oc(=O)n2C", "activation": "-2.75% (inactive)"}
{"compound": "CC1CCCC(C)N1C(=O)COC(=O)COc1ccccc1C#N", "note": "(centres undefined)", "activation": "-1.4% (inactive)"}
{"compound": "COC(=O)c1ccc(C(=O)OC)c(NC(=S)N2CCN(c3cc(Cl)ccc3C)CC2)c1", "activation": "1.94% (inactive)"}
{"compound": "COc1ccc(CCNC(=S)N2CCN(S(=O)(=O)c3ccc(Cl)cc3)CC2)cc1", "activation": "1.93% (inactive)"}
{"compound": "O=C(COc1ccccc1O)NC1CCCC1", "activation": "3.04% (inactive)"}
{"compound": "O=C1/C(=C/c2ccc(F)cc2)SC(=S)N1NS(=O)(=O)c1ccccc1", "activation": "0.174% (inactive)"}
{"compound": "CC(C(=O)O)n1cnc2sc3c(c2c1=O)CCCC3", "note": "(centres undefined)", "activation": "-0.91% (inactive)"}
{"compound": "O=C1CC(c2cccc(Cl)c2)CC(O)=C1C=Nc1ccccc1", "note": "(centres undefined)", "activation": "50% (active)"}
{"compound": "O=C(Nc1c2c(nn1-c1ccccc1)CS(=O)(=O)C2)C1CCCC1", "activation": "-0.808% (inactive)"}
{"compound": "Cc1cccc(C(=O)N2CCCC(Nc3ccc(C(C)C)cc3)C2)n1", "note": "(centres undefined)", "activation": "0.069% (inactive)"}
{"compound": "Cc1cccnc1NC(=O)Cn1c(=O)oc2ccccc21", "activation": "-1.26% (inactive)"}
{"compound": "C=CCOc1ccc(/C=C2/C(=O)ON=C2C)cc1OCC", "activation": "0.964% (inactive)"}
{"compound": "Cc1ccc(CCCOC(=O)C[N+]2(C)CCCC2)cc1", "activation": "1.65% (inactive)"}
{"compound": "Cc1ccccc1CN(c1ccc(C(=O)NCC2CCCO2)cc1)S(C)(=O)=O", "note": "(centres undefined)", "activation": "-1.43% (inactive)"}
{"compound": "CCCCOc1ccc(C(=O)N/C(=C/C=C/c2ccccc2)C(=O)N2CCOCC2)cc1", "activation": "5.27% (inactive)"}
{"compound": "Cc1cccc(C)c1NC(=O)C(Cl)C(=O)c1ccccc1", "note": "(centres undefined)", "activation": "52.9% (active)"}
{"compound": "O=C(CSc1cccc2cccnc12)N/N=C/c1cccnc1", "activation": "227% (active)"}
{"compound": "CCOC(=O)c1c(NC(=O)CCl)sc(C(=O)N(CC)CC)c1C", "activation": "48.1% (active)"}
{"compound": "CN(C)Cc1c(C#N)c2ccccc2n1C", "activation": "-0.172% (inactive)"}
{"compound": "CCc1noc(C)c1C(=O)N1CCCSC1=Nc1ccccc1OC", "activation": "2.57% (inactive)"}
{"compound": "COc1cc(NC(=O)c2cncc(-c3ccc(C#N)cc3)c2)cc(C(=O)Nc2cccc(C(F)(F)F)c2)c1", "activation": "73.6% (active)"}
{"compound": "Cc1c(NC(=O)CSc2cccc3cccnc23)c(=O)n(-c2ccccc2)n1C", "activation": "163% (active)"}
{"compound": "O=C(N/N=C/c1cc2c(cc1Br)OCO2)C1COc2ccccc2O1", "note": "(centres undefined)", "activation": "8.62% (inactive)"}
{"compound": "CCCN(CCC)C(=S)Nc1cc(C(=O)OC)ccc1C(=O)OC", "activation": "2.25% (inactive)"}
{"compound": "CC(=O)NNC1=Nc2ccccc2N(C)C(C)C1", "note": "(centres undefined)", "activation": "1.41% (inactive)"}
{"compound": "Cc1cccc(C)c1NC(=O)C(c1ccccc1)N1CC(=O)Nc2ccccc21", "note": "(centres undefined)", "activation": "-0.493% (inactive)"}
{"compound": "NS(=O)(=O)c1ccc(CCNS(=O)(=O)c2cccc3cccnc23)cc1", "activation": "0.112% (inactive)"}
{"compound": "COc1ccccc1-n1c(SCC(=O)O)nc2sc3c(c2c1=O)CCC3", "activation": "1.38% (inactive)"}
{"compound": "Cc1nc2sc3c(c2c(=O)n1NC(=O)CCl)CCCC3", "activation": "1.06% (inactive)"}
{"compound": "O=C(CN1CCN(S(=O)(=O)c2cc(Cl)ccc2Cl)CC1)c1ccc(O)c(O)c1", "activation": "95.7% (active)"}
{"compound": "COC(=O)C1CCN(C(=O)COC(=O)c2cc(S(=O)(=O)N3CCOCC3)ccc2C)CC1", "activation": "0.025% (inactive)"}
{"compound": "COc1ccc(C(=O)CSc2nnnn2C)c(OC)c1", "activation": "0.876% (inactive)"}
{"compound": "O=C(CCC(=O)n1ncc2ccccc21)NCc1ccccc1Cl", "activation": "-0.158% (inactive)"}
{"compound": "Cc1nc2ccc(NC(=O)c3cccc(S(=O)(=O)N4CCOCC4)c3)cc2s1", "activation": "1.06% (inactive)"}
{"compound": "Cn1c(-c2ccc(C(F)(F)F)cc2)cc2onc(-c3ccccc3)c2c1=O", "activation": "5.2% (inactive)"}
{"compound": "CSc1ncc(Sc2ccccc2)c(C(=O)O)n1", "activation": "-0.159% (inactive)"}
{"compound": "CS(=O)(=O)N(Cc1ccccc1)c1ccc(C(=O)NN=C2CCCCCC2)cc1", "activation": "43.7% (active)"}
{"compound": "COc1ccc(C(=O)NCC2CCCN2S(=O)(=O)c2cccs2)cc1OC", "note": "(centres undefined)", "activation": "11.9% (inactive)"}
{"compound": "CSc1ccc(/C=C/C(=O)NC23CC4CC(CC(C4)C2)C3)cc1", "activation": "6.51% (inactive)"}
{"compound": "COc1ccc2c(c1OC)C(=O)OC2Nc1nc(-c2ccccc2)cs1", "note": "(centres undefined)", "activation": "41.7% (active)"}
{"compound": "CN(C)CCCn1c(SCc2ccc(Cl)cc2)nnc1-c1ccncc1", "activation": "139% (active)"}
{"compound": "CN1CCC(=NNC(=O)c2ccc(N(Cc3ccc(Cl)cc3)S(C)(=O)=O)cc2)CC1", "activation": "0.73% (inactive)"}
{"compound": "Cc1ccc(NC(=S)NCCc2ccc(Cl)cc2)c(C)c1", "activation": "1.96% (inactive)"}
{"compound": "CC(C)CC(=O)N1CCC(O)(CS(=O)(=O)Cc2ccccc2)CC1", "activation": "-0.00639% (inactive)"}
{"compound": "COc1c(C)cc(C(=O)C2CCCN(S(=O)(=O)c3c(C)noc3C)C2)cc1C", "note": "(centres undefined)", "activation": "3.35% (inactive)"}
{"compound": "Fc1ccc2nc(-c3ccccc3)nc(SCc3nnc(-c4ccccc4)o3)c2c1", "activation": "0.865% (inactive)"}
{"compound": "Cc1ccc(NC(=O)CCOc2ccccc2)cc1S(=O)(=O)Nc1ccccc1Cl", "activation": "2.43% (inactive)"}
{"compound": "CCCCCC(=O)NC(=S)NNC(=O)c1ccc([N+](=O)[O-])cc1", "activation": "-1.39% (inactive)"}
{"compound": "CNc1nc(Nc2ccc(C)c(Cl)c2)nc(N)c1[N+](=O)[O-]", "activation": "5.39% (inactive)"}
{"compound": "Cc1ccc(S(=O)(=O)CCC(=O)OCc2ccccc2)cc1", "activation": "0.112% (inactive)"}
{"compound": "COc1ccc(C(C[N+](=O)[O-])n2nc(C)cc2C)cc1", "note": "(centres undefined)", "activation": "59.5% (active)"}
{"compound": "COc1cccc2sc(Nc3nc(C)c(C(C)=O)s3)nc12", "activation": "309% (active)"}
{"compound": "COc1ccc(C(=O)Nc2cc(S(=O)(=O)N3CCCC3)ccc2Cl)cc1", "activation": "0.727% (inactive)"}
{"compound": "O=C(NCCc1ccc(Cl)cc1)c1cccc(N2CCCC2=O)c1", "activation": "54.4% (active)"}
{"compound": "CCCC(=O)N1c2ccc(-c3csc(N)n3)cc2CC1C", "note": "(centres undefined)", "activation": "4.75% (inactive)"}
{"compound": "COc1ccc(-c2cc(-c3ccc(N)cc3)nc(N)c2C#N)cc1OC", "activation": "-0.472% (inactive)"}
